Screens from PubChem.
VIM-2 inh – VIM-2 metallo-beta-lactamase inhibitors, primary screen, biochemical, epi-absorbance readout, Pseudomonas aeruginosa enzyme; hit rate 0.89% among 290,000; purified VIM-2, nitrocefin hydrolysis, epi-absorbance fluorescence; inhibition, % at 5.6 µM; AID 1527, 2009;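 active = inhibition above the mean of all tested compounds plus 3 SD, cutoff set per screening run, cut at about 7.5% in these data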;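 note: red hydrolysis product quenches plate fluorescence so inhibitors raise well fluorescence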
PfM18AAP inh – PfM18AAP inhibitors, malaria aminopeptidase, primary screen, biochemical, QFRET, recombinant enzyme. M18 aspartyl aminopeptidase (Plasmodium falciparum 3D7). H-Glu-NHMec fluorogenic cleavage. inhibition, % at 7.35 µM. hit rate 1.2% among 290,000;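 active = inhibition above the campaign mean inhibition over all tested compounds plus 3 SD, cut at about 28% in these data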
CTSL1 counter – Fasciola hepatica cathepsin L1 inhibitors, primary screen, counter-screen for PFM18AAP inhibitor project, biochemical, QFRET, fluorogenic peptide substrate; recombinant F. hepatica cathepsin L1, Z-Leu-Arg-MCA fluorescence; inhibition, % at 5.96 µM; hit rate 0.49% among 300,000;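 active = inhibition above the mean of all tested compounds plus 3 SD, set per screening campaign, cut at about 17% in these data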
IMP-1 inhibitor – IMP-1 metallo-beta-lactamase inhibitors, primary screen, biochemical, epi-absorbance readout, Pseudomonas aeruginosa enzyme. purified IMP-1, nitrocefin hydrolysis, epi-absorbance fluorescence. inhibition, % at 5.6 µM. hit rate 0.45% among 290,000;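 active = inhibition above the mean plus 3 SD of all compounds in the same screening run, cut at about 4.5% in these data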
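Assay system: purified IMP-1; Quantity: IMP-1 0.2 nM before substrate addition; Medium: HEPES buffer pH 7.1 with ZnSO4 and Brij 35; Incubation: 15 min enzyme–compound preincubation, then 25 min nitrocefin reaction, 25 °C; Signal: fluorescence quenching readout, ex 480/em 530 nm; Controls: DMSO with and without IMP-1; Repeats: singlicate testing.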
Hits are given with their value; n = inactive; x = no result shown. Most compounds without a hit are left out; they make up all but 2.7% or so of the library.

SMILES	VIM-2 inh	PfM18AAP inh	CTSL1 counter	IMP-1 inhibitor
O=C(NCc1ccc2[nH]c3c(c2c1)CCCC3)c1ccc(S(=O)(=O)N2CCCC2)cc1	12	n	n	n
O=C(N1CCc2[nH]c3ccccc3c2C1)C(F)(F)F	n	n	106	n
O=C(COc1ccccc1)NCC1(N2CCCCC2)CCCCC1	n	n	28	n
CN1CCC2(CC1)Nc1nc(SCc3ccc(Cl)cc3)nn1C1=C2CN(C)CC1	9.5	n	n	n
COc1ccc(-c2cc3c(=O)n(CC(=O)NCCCN4CCC(N5CCCCC5)CC4)ncn3n2)cc1	n	n	n	n
CCOC(=O)/C(C#N)=N\Nc1cc(Cl)ccc1OC	n	n	32	n
C/C(N)=C(/C#N)C(=O)CSc1nnc(COc2cc(C)ccc2C)o1	n	n	n	n
COC(=O)c1ccc(NC(=O)CN2CCN(c3ccccn3)CC2)cc1	n	n	n	n
CC(=O)Nc1nnc(SCC(=O)NCC2CCCO2)s1 (stereo not given)	x	x	n	x
C=CCn1c(SCC(=O)NCCCC)nc2scc(-c3ccco3)c2c1=O	n	n	n	7.9
COc1ccc(/C(=C/Nc2cccc(Br)c2)C(C)=O)cc1OC	9.9	n	n	n
COc1ccc(N2CCN(C(CNC(=O)C(=O)NCCCn3ccnc3)c3cccnc3)CC2)cc1 (stereo not given)	n	n	n	5.6
CCn1c(=O)c(CCC(=O)NCCN2CCOCC2)c(C)c2c(C)nn(-c3ccccc3)c21	9.6	n	n	n
Oc1ccc(C23CC4CC(CC(C4)C2)C3)cc1O	n	90.2	n	n
CCN(CC)CCCNC(=O)c1ccc2c(Cl)c3c(nc2c1)CCCC3	9.3	n	n	n
O=C(NNc1ccc(Cl)cc1)c1c(F)cccc1Cl	n	31	n	n
Cc1ccc(Nc2c(-c3ccccn3)nc3ccc(C)cn23)cc1	n	n	19	n
CC1CCN(S(=O)(=O)c2cc3c4c(c2)CCN4C(=O)CC3)CC1	x	x	n	x
Cc1[nH]c2ccccc2c1C(=O)CSC(=S)N1CCN(C)CC1	12.1	n	n	n
CC1CC(=O)C(C2c3ccccc3CCN2C(=O)CCl)C(=O)C1 (stereo not given)	n	n	n	n
CCN1CCN(C(=O)Cn2nc(C)c3sc4ccccc4c3c2=O)CC1	9.3	n	n	n
O=C(Nc1cccc(Cl)c1)NC1CCN(C2CCCCC2)C1 (stereo not given)	n	n	n	n
CC(=O)CSc1nc2c(c(=O)[nH]c(=O)n2C)n1Cc1cccc(Br)c1	n	n	35	n
COc1ccc2occ(C(=O)c3ccccc3)c2c1	n	n	n	n
Cn1cc(C(=O)Nc2ccc(F)c(Cl)c2)cn1	n	n	n	n
SMILES	VIM-2 inh	PfM18AAP inh	CTSL1 counter	IMP-1 inhibitor
CCOC(=O)N=Nc1c(O)n(C)c2ccccc12	n	n	n	n
CC(C)(C)OC(=O)N[C@@H](Cc1ccccc1)c1nnc(S(=O)(=O)Cc2ccccc2)o1	n	n	25	n
COc1ccc(S(=O)(=O)N(CC(=O)NCc2cccnc2)c2ccc(C)cc2)cc1OC	n	n	n	n
CCOC(=O)N1CCC(NC(=O)c2cccc3c2C(=O)N(Cc2cccnc2)C3)CC1	n	n	n	n
O=C(Cc1cccs1)NNC(=S)NCc1ccc(Cl)cc1	n	n	n	n
CN(C)Cc1c(C(=O)N/N=C/CCc2ccccc2)nnn1-c1nonc1N	n	n	n	n
COc1cc2c(cc1OC)C(C1C(=O)CC(C)(C)CC1=O)N(C(=O)CCl)CC2 (stereo not given)	n	n	17	n
CC(C)Oc1ccc(Cc2cnc(=S)[nH]c2N)cc1	n	31	n	n
COc1ccc(CNC(=O)CN(C(=O)CCC(=O)Nc2ccccn2)c2cccc(C)c2C)cc1	n	n	n	n
Cc1ccc2nc(C)c3c(c2c1)N(c1ccc(F)cc1)CC3	11	n	n	n
Cc1ccc(C)c(NCC(=O)c2ccc(Cl)cc2)c1	n	28	n	n
Cc1ccn2c(NC3CCCC3)c(-c3ccccn3)nc2c1	n	n	n	n
COCCSc1nnc(NC(=O)CSCc2ccccc2)s1	n	n	n	n
Cn1cnnc1Sc1nc2ccccc2nc1NS(=O)(=O)c1ccccc1	n	n	n	n
O=S(=O)(c1ccc2c(c1)OCCO2)N1CCC(n2nnc3cc(C(F)(F)F)ccc32)CC1	n	n	n	6.9
Cc1cc(C)c2c(n1)SCC(=O)N2CC(=O)Nc1cccc(Cl)c1	n	n	n	n
COc1ccc(OCc2nnc(SCC(=O)Nc3ccc(C)cc3)o2)cc1	n	n	n	n
NC(=S)N/N=C1\CCOc2ccc(F)cc21	n	n	18	n
CCC(C(=O)O)N1C(=O)c2ccccc2C1=O (stereo not given)	n	n	n	n
O=C1C=C(NNC(=O)c2ccncc2)CC(c2ccccc2)C1 (stereo not given)	n	n	n	5.9
O=C(CN1C(=O)C2CC=CCC2C1=O)Nc1ccc(S(=O)(=O)NC2=NCCCCC2)cc1 (stereo not given)	n	n	n	n
O=C(Nc1ccc2c(c1)CCC2)c1ncoc1-c1ccccc1F	n	n	x	n
Cc1cccc(-n2c(-c3ccc(Br)o3)n[nH]c2=S)c1	x	x	n	x
CCN(CC)CCNC(=O)CSc1c2c(nc3cc(Cl)ccc13)CCCC2	8.4	n	n	n
Cc1ccc(OC(C)C(=O)N(C)Cc2ccccc2)c([N+](=O)[O-])n1 (stereo not given)	n	n	n	n
SMILES	VIM-2 inh	PfM18AAP inh	CTSL1 counter	IMP-1 inhibitor
N#CC1=C(N)C(C#N)(C#N)C2(C(=O)Nc3ccccc32)C2CCCC=C12 (stereo not given)	n	n	20	n
CC1=C(C)/C(=N/OC(=O)c2cccc([N+](=O)[O-])c2)C=CC1=O	n	n	17	n
CCCNC(=O)c1ccc(N2CCC3(CC2)CC(c2ccccc2)=NO3)c(NC(=O)Cc2ccc(F)cc2)c1	n	n	n	9.9
COc1ccc(OC)c(N2CC(O)(c3cccs3)[N+]3=C2SCCC3)c1 (stereo not given)	8.2	n	n	n
S=C(N/N=C/c1ccc(Br)cc1)N1CCCCC1	n	n	n	n
CC(=O)NCc1cc(-c2nn(C)c(=O)c3ccccc23)ccc1C	n	n	n	n
Cc1ccc(C2=C(c3ccc([N+](=O)[O-])cc3)C(=O)OC2)cc1C	n	n	n	13
Cc1ccccc1CS(=O)(=O)c1nnc([C@H](Cc2ccccc2)NC(=O)OC(C)(C)C)o1	n	n	29	n
Cc1cc(NC(=O)CSc2nc3sc(C)c(C)c3c(=O)n2C2CCCC2)no1	n	n	n	n
Cc1cc(C)c(OCC(O)CN2CCN(c3ccccn3)CC2)c(C)c1 (stereo not given)	n	n	n	n
O=C(Nc1ccccc1C(=O)NCCc1ccc(O)cc1)c1ccco1	n	n	n	n
COc1ccc(N(C(=O)c2ccc(Br)o2)C2C=CS(=O)(=O)C2)cc1 (stereo not given)	n	n	n	n
